Laboratory results as given in ChEMBL document CHEMBL3785075, “Novel Water-Soluble Amphotericin B-PEG Conjugates with Low Toxicity and Potent in Vivo Efficacy” (J Med Chem, 2016).
Converted amounts (≈) assume the structure as drawn. The source made the active and inactive calls. The rule behind the calls is not given here.

Tests used:
[1] = Solubility of compound in saline by HPLC analysis; assay type: physicochemical
[2] = Chemical stability of compound in phosphate buffer saline assessed as hydrolysis after 24 hrs by HPLC analysis; assay type: physicochemical; details: read-out: Drug degradation
Summary of the method: (§1)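 Conjugate incubated in phosphate-buffered saline; samples taken at 4 h and after prolonged incubation to 24 h; percent hydrolysis determined by HPLC.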

[3] = Chemical stability of compound in phosphate buffer saline assessed as hydrolysis after 4 hrs by HPLC analysis; assay type: physicochemical; summary of the method: as §1
Candida albicans [4] = experiment: Antifungal activity against Candida albicans after 48 hrs by CLSI-M27-A3 method; assay type: functional
Pichia kudriavzevii = experiment: Antifungal activity against Candida krusei after 48 hrs by CLSI-M27-A3 method; assay type: functional
Aspergillus fumigatus = experiment: Antifungal activity against Aspergillus fumigatus after 48 hrs by CLSI-M27-A3 method; assay type: functional
Aspergillus niger = experiment: Antifungal activity against Aspergillus niger after 48 hrs by CLSI-M27-A3 method; assay type: functional
Aspergillus flavus = experiment: Antifungal activity against Aspergillus flavus after 48 hrs by CLSI-M27-A3 method; assay type: functional
Aspergillus terreus = experiment: Antifungal activity against Aspergillus terreus after 48 hrs by CLSI-M27-A3 method; assay type: functional
Rhizopus arrhizus = experiment: Antifungal activity against Rhizopus oryzae after 48 hrs by CLSI-M27-A3 method; assay type: functional
[5] = Toxicity against human RBC assessed as hemolytic activity at 6 ug/ml after 1 to 21 hrs; assay type: cell-based; details: erythrocyte
MEF [6] = experiment: Cytotoxicity against mouse MEF cells assessed as cell viability after 24 hrs by MTT assay; assay type: cell-based
[7] = Toxicity in iv dosed ICR mouse; assay type: organism-based; details: in vivo
Candida albicans [8] = experiment: Antifungal activity against Candida albicans CBS 562 assessed as viable cells at 2 times MIC after 2 hrs by time kill analysis relative to control; assay type: functional
Mus musculus [9] = experiment: Metabolic stability in ICR mouse assessed as hydrolysis at 1 mg/kg, iv after 24 hrs by HPLC analysis; assay type: ADME, organism-based; details: in vivo
Mus musculus [10] = experiment: Metabolic stability in ICR mouse at 1 mg/kg, iv after 48 hrs by HPLC analysis; assay type: ADME, organism-based; details: in vivo
[11] = Elimination rate constant in ICR mouse at 1 mg/kg, iv by HPLC analysis; assay type: ADME, organism-based; details: in vivo
[12] = Elimination half life in ICR mouse at 1 mg/kg, iv by HPLC analysis; assay type: ADME, organism-based; details: in vivo, read-out: beta t1/2 (converted)
[13] = Volume of distribution in ICR mouse at 1 mg/kg, iv after 24 hrs by HPLC analysis; assay type: ADME, organism-based; details: in vivo
[14] = Clearance in ICR mouse at 1 mg/kg, iv after 24 hrs by HPLC analysis; assay type: ADME, organism-based; details: in vivo
Mus musculus [15] = experiment: AUC(0 to 24 hrs) in ICR mouse at 1 mg/kg, iv after 24 hrs by HPLC analysis; assay type: ADME, organism-based; set-up: dose 1 mg/kg, time < 24 hr, route intravenous; details: in vivo
[16] = Mean residence time(0 to 24 hrs) in ICR mouse at 7.5 mg/kg, iv after 24 hrs by HPLC analysis; assay type: ADME, organism-based; details: in vivo
[17] = Fraction unbound in ICR mouse plasma by HPLC analysis; assay type: ADME, cell-free
Candida albicans [18] = experiment: Antifungal activity against Candida albicans CBS 562 infected in ICR mouse assessed as increase in survival rate of animal at 1 mg/kg after 24 days; assay type: functional, organism-based
Candida albicans [19] = experiment: Antifungal activity against Candida albicans CBS 562 infected in ICR mouse assessed as increase in survival rate of animal at 1.75 mg/kg after 24 days; assay type: functional, organism-based
Candida albicans [20] = experiment: Antifungal activity against Candida albicans CBS 562 infected in ICR mouse assessed as increase in survival rate of animal at 3.5 mg/kg after 24 days; assay type: functional, organism-based
Candida albicans [21] = experiment: Antifungal activity against Candida albicans CBS 562 infected in ICR mouse assessed as increase in survival rate of animal at 7 mg/kg after 24 days; assay type: functional, organism-based
Candida albicans [22] = experiment: Antifungal activity against Candida albicans CBS 562 infected in ICR mouse assessed as fungal burden in mouse kidney at 1 mg/kg after 24 hrs; assay type: functional, organism-based
Candida albicans [23] = experiment: Antifungal activity against Candida albicans CBS 562 infected in ICR mouse assessed as fungal burden in mouse kidney at 1.75 mg/kg after 24 hrs; assay type: functional, organism-based
Candida albicans [24] = experiment: Antifungal activity against Candida albicans CBS 562 infected in ICR mouse assessed as fungal burden in mouse kidney at 3.5 mg/kg after 24 hrs; assay type: functional, organism-based
Candida albicans [25] = experiment: Antifungal activity against Candida albicans CBS 562 infected in ICR mouse assessed as fungal burden in mouse kidney at 7 mg/kg after 24 hrs; assay type: functional, organism-based
Candida albicans [26] = experiment: Antifungal activity against Candida albicans CBS 562 infected in ICR mouse assessed as fungal burden in mouse spleen at 1 mg/kg after 24 hrs; assay type: functional, organism-based
Candida albicans [27] = experiment: Antifungal activity against Candida albicans CBS 562 infected in ICR mouse assessed as fungal burden in mouse spleen at 1.75 mg/kg after 24 hrs; assay type: functional, organism-based
Candida albicans [28] = experiment: Antifungal activity against Candida albicans CBS 562 infected in ICR mouse assessed as fungal burden in mouse spleen at 3.5 mg/kg after 24 hrs; assay type: functional, organism-based
Candida albicans [29] = experiment: Antifungal activity against Candida albicans CBS 562 infected in ICR mouse assessed as fungal burden in mouse spleen at 7 mg/kg after 24 hrs; assay type: functional, organism-based
Serum = experiment: Metabolic stability in mouse serum assessed as hydrolysis after 24 hrs by HPLC analysis; assay type: ADME
MEF [30] = experiment: Cytotoxicity against mouse MEF cells assessed as cell viability at 1000 ug/ml after 24 hrs by MTT assay; assay type: cell-based
[31] = Elimination half life in ICR mouse at 7.5 mg/kg, iv by HPLC analysis; assay type: ADME, organism-based; details: in vivo, read-out: beta t1/2 (converted)
Mus musculus [32] = experiment: Metabolic stability in ICR mouse assessed as hydrolysis at 7.5 mg/kg, iv after 24 hrs by HPLC analysis; assay type: ADME, organism-based; details: in vivo
Mus musculus [33] = experiment: Metabolic stability in ICR mouse at 7.5 mg/kg, iv after 48 hrs by HPLC analysis; assay type: ADME, organism-based; details: in vivo
[34] = Elimination rate constant in ICR mouse at 7.5 mg/kg, iv by HPLC analysis; assay type: ADME, organism-based; details: in vivo
[35] = Volume of distribution in ICR mouse at 7.5 mg/kg, iv after 24 hrs by HPLC analysis; assay type: ADME, organism-based; details: in vivo
[36] = Clearance in ICR mouse at 7.5 mg/kg, iv after 24 hrs by HPLC analysis; assay type: ADME, organism-based; details: in vivo
[37] = AUC(0 to 24 hrs) in ICR mouse at 7.5 mg/kg, iv after 24 hrs by HPLC analysis; assay type: ADME, organism-based; set-up: time < 24 hr, dose 7.5 mg/kg, route intravenous; details: in vivo
[38] = Mean residence time(0 to 24 hrs) in ICR mouse at 1 mg/kg, iv after 24 hrs by HPLC analysis; assay type: ADME, organism-based; details: in vivo

C[C@@H]1[C@H](O)[C@@H](C)/C=C/C=C/C=C/C=C/C=C/C=C/C=C/[C@H](O[C@@H]2O[C@H](C)[C@@H](O)[C@H](NC(=O)CCOCCOCCOCCOCCOCCOCCOCCOCCN)[C@@H]2O)C[C@@H]2O[C@](O)(C[C@@H](O)C[C@@H](O)[C@H](O)CC[C@@H](O)C[C@@H](O)CC(=O)O[C@H]1C)C[C@H](O)[C@H]2C(=O)O
solubility [1]: 5500 µg/mL (≈ 4080 µM)
degraded at 24 h [2]: 0.5%
Stability [3]: Stable
MFC (Candida albicans [4]): 4 µg/mL (≈ 2.97 µM)
MIC (Candida albicans [4]): 1 µg/mL (≈ 0.742 µM)
MFC (Pichia kudriavzevii): 8 µg/mL (≈ 5.94 µM)
MIC (Pichia kudriavzevii): 4 µg/mL (≈ 2.97 µM)
MFC (Aspergillus fumigatus): 4 µg/mL (≈ 2.97 µM)
MIC (Aspergillus fumigatus): 4 µg/mL (≈ 2.97 µM)
MFC (Aspergillus niger): 1 µg/mL (≈ 0.742 µM)
MIC (Aspergillus niger): 1 µg/mL (≈ 0.742 µM)
MFC (Aspergillus flavus): 4 µg/mL (≈ 2.97 µM)
MIC (Aspergillus flavus): 4 µg/mL (≈ 2.97 µM)
MFC (Aspergillus terreus): 32 µg/mL (≈ 23.7 µM)
MIC (Aspergillus terreus): 32 µg/mL (≈ 23.7 µM)
MFC (Rhizopus arrhizus): 8000 µg/mL (≈ 5940 µM)
MIC (Rhizopus arrhizus): 8 µg/mL (≈ 5.94 µM)
Activity [5]: Toxic
IC50 (MEF [6]): 280 µg/mL (≈ 208 µM)
MTD [7]: 22 mg/kg

C[C@@H]1[C@H](O)[C@@H](C)/C=C/C=C/C=C/C=C/C=C/C=C/C=C/[C@H](O[C@@H]2O[C@H](C)[C@@H](O)[C@H](N)[C@@H]2O)C[C@@H]2O[C@](O)(C[C@@H](O)C[C@@H](O)[C@H](O)CC[C@@H](O)C[C@@H](O)CC(=O)O[C@H]1C)C[C@H](O)[C@H]2C(=O)O [AMPHOTERICIN B]
solubility [1]: < 1 µg/mL
MFC (Candida albicans [4]): 0.5 µg/mL (≈ 0.541 µM)
MIC (Candida albicans [4]): 0.25 µg/mL (≈ 0.271 µM)
MFC (Pichia kudriavzevii): 1 µg/mL (≈ 1.08 µM)
MIC (Pichia kudriavzevii): 0.5 µg/mL (≈ 0.541 µM)
MFC (Aspergillus fumigatus): 0.5 µg/mL (≈ 0.541 µM)
MIC (Aspergillus fumigatus): 0.25 µg/mL (≈ 0.271 µM)
MFC (Aspergillus niger): 0.5 µg/mL (≈ 0.541 µM)
MIC (Aspergillus niger): 0.5 µg/mL (≈ 0.541 µM)
MFC (Aspergillus flavus): 0.5 µg/mL (≈ 0.541 µM)
MIC (Aspergillus flavus): 0.5 µg/mL (≈ 0.541 µM)
MFC (Aspergillus terreus): 4 µg/mL (≈ 4.33 µM)
MIC (Aspergillus terreus): 2 µg/mL (≈ 2.16 µM)
MFC (Rhizopus arrhizus): 250 µg/mL (≈ 271 µM)
MIC (Rhizopus arrhizus): 0.25 µg/mL (≈ 0.271 µM)
Activity (Candida albicans [8]): 100%
Activity [5]: Toxic
IC50 (MEF [6]): 6.6 µg/mL (≈ 7.14 µM)
MTD [7]: 1.1 mg/kg
Stability (Mus musculus [9]): Stable
Stability (Mus musculus [10]): Unstable
k el [11]: 1.19e-05 s⁻¹
half-life [12]: 16 h
Vd [13]: 0.006 L
clearance [14]: 0.00417 mL/min
AUC (Mus musculus [15]): 63.983 µg·h/mL
MRT last [16]: 9.66 h
fraction unbound [17]: 0.11
Activity (Candida albicans [18]): Active
Activity (Candida albicans [19]): Active
Activity (Candida albicans [20]): Active
Activity (Candida albicans [21]): Active
Activity (Candida albicans [22]): Active
Activity (Candida albicans [23]): Active
Activity (Candida albicans [24]): Active
Activity (Candida albicans [25]): Active
Activity (Candida albicans [26]): Active
Activity (Candida albicans [27]): Active
Activity (Candida albicans [28]): Active
Activity (Candida albicans [29]): Active

COC(=O)[C@H]1[C@@H]2C[C@@H](O[C@@H]3O[C@H](C)[C@@H](O)[C@H](NC(=O)CCOCCOCCOCCOCCOCCOCCOCCOCCN)[C@@H]3O)/C=C/C=C/C=C/C=C/C=C/C=C/C=C/[C@H](C)[C@@H](O)[C@@H](C)[C@H](C)OC(=O)C[C@H](O)C[C@H](O)CC[C@@H](O)[C@H](O)C[C@H](O)C[C@](O)(C[C@@H]1O)O2
solubility [1]: 700 µg/mL (≈ 514 µM)
degraded at 24 h [2]: 0.8%
Stability [3]: Stable
Stability (Serum): Stable
MFC (Candida albicans [4]): 2 µg/mL (≈ 1.47 µM)
MIC (Candida albicans [4]): 1 µg/mL (≈ 0.734 µM)
MFC (Pichia kudriavzevii): 4 µg/mL (≈ 2.94 µM)
MIC (Pichia kudriavzevii): 2 µg/mL (≈ 1.47 µM)
MFC (Aspergillus fumigatus): 2 µg/mL (≈ 1.47 µM)
MIC (Aspergillus fumigatus): 1 µg/mL (≈ 0.734 µM)
MFC (Aspergillus niger): 2 µg/mL (≈ 1.47 µM)
MIC (Aspergillus niger): 2 µg/mL (≈ 1.47 µM)
MFC (Aspergillus flavus): 2 µg/mL (≈ 1.47 µM)
MIC (Aspergillus flavus): 2 µg/mL (≈ 1.47 µM)
MFC (Aspergillus terreus): 16 µg/mL (≈ 11.8 µM)
MIC (Aspergillus terreus): 16 µg/mL (≈ 11.8 µM)
MFC (Rhizopus arrhizus): 4000 µg/mL (≈ 2940 µM)
MIC (Rhizopus arrhizus): 4 µg/mL (≈ 2.94 µM)
Activity (Candida albicans [8]): 100%
Activity [5]: Non-toxic
MTD [7]: 42 mg/kg
Activity (MEF [30]): Non-toxic
half-life [31]: 3.15 h
Stability (Mus musculus [32]): Stable
Stability (Mus musculus [33]): Unstable
k el [34]: 6.11e-05 s⁻¹
Vd [35]: 0.002 L
clearance [36]: 0.00847 mL/min
AUC(0-t) at 24 h [37]: 421 µg·h/mL
MRT last [38]: 5.43 h
fraction unbound [17]: 0.9
Activity (Candida albicans [18]): Active
Activity (Candida albicans [19]): Active
Activity (Candida albicans [20]): Active
Activity (Candida albicans [21]): Active
Activity (Candida albicans [22]): Active
Activity (Candida albicans [23]): Active
Activity (Candida albicans [24]): Active
Activity (Candida albicans [25]): Active
Activity (Candida albicans [26]): Active
Activity (Candida albicans [27]): Active
Activity (Candida albicans [28]): Active
Activity (Candida albicans [29]): Active
